Source: ChEMBL document CHEMBL1125330, “N-substituted pyrazino[2,3-c][1,2,6]thiadiazine 2,2-dioxides. A new class of diuretics” (J Med Chem, 1992)
One block for each compound: values may come before it.

Columns and labels:
Rattus norvegicus [1] = species: Rattus norvegicus; experiment: Mean sodium excretion in rats (Control/Drug treatment value); value 0.5/1.79; format: ADME, organism-based; conditions: in vivo
Rattus norvegicus [2] = species: Rattus norvegicus; experiment: Mean urinary output in rats (Control/Drug treatment value); value 27.7/36.4; format: ADME, organism-based, Urine; conditions: in vivo
Rattus norvegicus [3] = species: Rattus norvegicus; experiment: Mean urinary output in rats (Control/Drug treatment; value 23.3/29.9; format: ADME, organism-based, Urine; conditions: in vivo
Rattus norvegicus [4] = species: Rattus norvegicus; experiment: Mean sodium excretion in rats (Control/Drug treatment value); value 0.48/0.95; format: ADME, organism-based; conditions: in vivo
Rattus norvegicus [5] = species: Rattus norvegicus; experiment: Mean urinary output in rats (Control/Drug treatment value); value 25.4/33.8; format: ADME, organism-based, Urine; conditions: in vivo
Summary of the method: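 Water-loaded male Sprague-Dawley rats (HC/CFY, 175-200 g), eight per group, deprived of food and water 18 h. Single oral gavage of 20-25 mg/kg (some 10 mg/kg) in 1% CMC/0.1% Tween 80, then distilled water 2.5 mL/100 g bw po. Cumulative urine over 6 h in metabolic cages; mean mL/6 h/kg bw vs vehicle group.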

Rattus norvegicus [6] = experiment: Mean potassium excretion in rats when compound administered at 0 mg/kg po and vehicle dosed at 0 umol/kg; format: ADME, organism-based; parameters: dose 0 mg/kg, route oral; conditions: in vivo
Summary of the method: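 Male Sprague-Dawley rats (HC/CFY, 175-200 g), no food or water for 18 h before and during the test. Single gavage dose (2.5-160 mg/kg; vehicle 1% carboxymethyl cellulose/0.1% Tween 80, 0.5 mL/100 g bw), then distilled water 2.5 mL/100 g bw po. Individual metabolic cages, 6 h urine. K+ by flame photometry, Cl- colorimetric, as mequiv/6 h/kg bw; unpaired Student t-test vs control.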

Rattus norvegicus [7] = experiment: Mean sodium excretion in rats when compound administered at 0 mg/kg po and vehicle dosed at 0 umol/kg; format: ADME, organism-based; parameters: dose 0 mg/kg, route oral; conditions: in vivo
Summary of the method: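 Male Sprague-Dawley rats (HC/CFY, 175-200 g) fasted and water-deprived 18 h before and during the test. Dosed by gavage at 2.5-160 mg/kg in 1% carboxymethyl cellulose/0.1% Tween 80, 0.5 mL/100 g bw. Immediately hydrated with water (2.5 mL/100 g bw, po). Urine collected 6 h in metabolic cages; Na+ and K+ by flame photometry; mean mequiv/6 h/kg bw; nonpaired Student t-test.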

Rattus norvegicus [8] = experiment: Mean urinary output in rats when compound administered at 0 mg/kg po and vehicle dosed at 0 umol/kg; format: ADME, organism-based, Urine; parameters: dose 0 mg/kg, route oral; conditions: in vivo
Summary of the method: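 Water-loaded male Sprague-Dawley rats (HC/CFY, 175-200 g) fasted and without water for 18 h. Oral gavage of 2.5-160 mg/kg in 1% CMC with 0.1% Tween 80, then distilled water 2.5 mL/100 g po. Urine collected 6 h in metabolic cages, mean output in mL/6 h/kg bw. Unpaired Student t-test against vehicle; dose-response by linear regression.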

Rattus norvegicus [9] = experiment: Dose required to produce an excretion of 2 mequiv of Na+/kg bw/6h vs control groups; format: functional
Summary of the method: (§1)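 Male Sprague-Dawley rats (HC/CFY, 175-200 g), fasted and water-deprived 18 h before and during the test. Compound dosed by gavage in 1% carboxymethyl cellulose/0.1% Tween 80, then water load 2.5 mL/100 g bw po. Urine collected 6 h in metabolic cages; Na+ by flame photometry. Effective doses vs vehicle controls derived by linear regression of dose-response data.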

Rattus norvegicus [10] = species: Rattus norvegicus; experiment: Dose required to produce increase in 50 % in urine production vs control groups; format: functional; conditions: Rattus norvegicus, Urine; summary of the method: as §1
Rattus norvegicus [11] = species: Rattus norvegicus; experiment: Dose required to produce increase in 200 % in urine production vs control groups; format: functional; summary of the method: as §1
Rattus norvegicus [12] = experiment: Post dosing time interval of maximum activity; format: functional
Summary of the method: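 Interval of peak activity taken from timed urine collections (0-1, 1-2, 2-3, 3-4, 4-6 h) after a single oral dose in water-loaded fasted rats, […]. Urine volume and Na+ excretion followed over time.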

Rattus norvegicus [13] = species: Rattus norvegicus; conditions: in vivo, po, 80 mg/kg

V (Rattus norvegicus [2]): 1.3
Compound: CCN1c2nc(C)c(C)nc2C(N)=NS1(=O)=O
Na (Rattus norvegicus [1]): 3.6 m equiv 6hr-1 kg-1 (body weight)-1

V (Rattus norvegicus [3]): 1.3
Compound: CCN1c2nc(C(F)(F)F)c(C(F)(F)F)nc2C(N)=NS1(=O)=O

Na (Rattus norvegicus [4]): 2 | V (Rattus norvegicus [5]): 1.3
Compound: CCc1nc2c(nc1CC)N(CC)S(=O)(=O)N=C2N

V (Rattus norvegicus [8]): 24.04 ml 6hr-1 (kg of body weight)-1 | V (Rattus norvegicus [13]): 75.5 ml 6hr-1 (kg of body weight)-1
Compound: NS(=O)(=O)c1cc(C(=O)O)c(NCc2ccco2)cc1Cl [FUROSEMIDE]
K (Rattus norvegicus [6]): 0.47 m equiv 6hr-1 kg-1 (body weight)-1 | Na (Rattus norvegicus [7]): 0.39 m equiv 6hr-1 kg-1 (body weight)-1 | ED2 (Rattus norvegicus [9]): 12.95 mg/kg | ED50 (Rattus norvegicus [10]): 12.1 mg/kg | ED200 (Rattus norvegicus [11]): 70.59 mg/kg | Time (Rattus norvegicus [12]): 1 h
